The structures appear in SMILES notation. In brackets after ≈: the same amount, converted by molar mass.

One data set deals with T1, Adenosine deaminase (Bos taurus, UniProt P56658).
T1 sequence (P56658 whole entry): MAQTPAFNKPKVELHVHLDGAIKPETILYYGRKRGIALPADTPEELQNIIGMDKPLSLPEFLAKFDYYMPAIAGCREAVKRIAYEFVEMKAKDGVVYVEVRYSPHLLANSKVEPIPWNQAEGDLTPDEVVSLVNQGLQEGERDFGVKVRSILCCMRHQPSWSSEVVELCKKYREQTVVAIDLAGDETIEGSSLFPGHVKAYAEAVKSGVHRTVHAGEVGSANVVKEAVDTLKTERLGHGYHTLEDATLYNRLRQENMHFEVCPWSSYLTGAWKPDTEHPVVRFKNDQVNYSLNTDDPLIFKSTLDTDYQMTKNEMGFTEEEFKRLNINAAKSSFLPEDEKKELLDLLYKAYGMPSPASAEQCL
The data set is described as follows: Stability of the compound assessed as calf mucosal adenosine deaminase-mediated drug metabolism. Format: ADME. Conditions: cattle.
For the compound `CCCCC(=O)OC[C@H]1O[C@@H](n2cnc3c(N)ncnc32)[C@@H](O)[C@@H]1O`, the Stability entry was “Stable”.

Take `CC(C)CC(=O)OC[C@H]1O[C@@H](n2cnc3c(N)ncnc32)[C@@H](O)[C@@H]1O`: the Stability result was “Stable”.

For the compound `CC(C)(C)C(=O)OC[C@H]1O[C@@H](n2cnc3c(N)ncnc32)[C@@H](O)[C@@H]1O`, the Stability result is on record as “Stable”.

Regarding `CCCCCC(=O)OC[C@H]1O[C@@H](n2cnc3c(N)ncnc32)[C@@H](O)[C@@H]1O`, the Stability result was “Stable”.

For `CC(C)(C)CC(=O)OC[C@H]1O[C@@H](n2cnc3c(N)ncnc32)[C@@H](O)[C@@H]1O`, the Stability result was “Stable”.

In another data set the test system is Human alphaherpesvirus 1. Description: Antiviral activity against HSV-1 assessed at 17 ug/ml by plaque reduction assay relative to control. Format: functional. On the set-up: scale not given: the % may be the effect or the level left.
Conditions: not given
For orientation: In a plaque reduction assay, fewer plaques than in the control indicate reduced infectivity or spread.
In turn, `CC(=O)OC[C@H]1O[C@@H](n2cnc3c(N)ncnc32)[C@@H](O)[C@@H]1O` showed an Activity of 86%.

`Nc1ncnc2c1ncn2[C@@H]1O[C@H](CO)[C@@H](O)[C@@H]1O` [VIDARABINE] showed an Activity of 100%.

For a further data set, the system named is Human alphaherpesvirus 1. The data set is described as follows: Antiviral activity against HSV-1 assessed at 6.5 ug/ml by plaque reduction assay relative to control. Format: functional. On the set-up: scale not given: the % may be the effect or the level left.
Conditions: not given
`CCCCCC(=O)OC[C@H]1O[C@@H](n2cnc3c(N)ncnc32)[C@@H](O)[C@@H]1O`: the Activity was 25%.

In turn, `CC(C)(C)CC(=O)OC[C@H]1O[C@@H](n2cnc3c(N)ncnc32)[C@@H](O)[C@@H]1O` had an Activity of 10%.

`Nc1ncnc2c1ncn2[C@@H]1O[C@H](COC(=O)c2ccccc2)[C@@H](O)[C@@H]1O` came in with an Activity of 71%.

`Nc1ncnc2c1ncn2[C@@H]1O[C@H](CO)[C@@H](O)[C@@H]1O` [VIDARABINE] gave an Activity of 63%.

Test system in another data set: not listed separately
The data set is described as follows: Aqueous solubility of the compound at 0.1 M phosphate buffer after 16 hrs by UV spectrometry. Format: physicochemical.
Conditions: not given
An outline of the steps:
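Excess solid (10 mg) was agitated for 16 h with 5 mL of 0.1 M phosphate buffer. The mixture was filtered through sintered glass to remove undissolved solid. Dissolved concentration was determined from UV absorbance against values previously determined in buffer.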
Turning to `CC(=O)OC[C@H]1O[C@@H](n2cnc3c(N)ncnc32)[C@@H](O)[C@@H]1O`, the concentration in solution (solubility at 16 h) was 6600 µg/mL (≈ 21.3 mM).

As for `CCC(=O)OC[C@H]1O[C@@H](n2cnc3c(N)ncnc32)[C@@H](O)[C@@H]1O`, the solubility – broadly, how much of the substance goes into solution per volume – at 16 h came to 9200 µg/mL (≈ 28.5 mM).

In the case of `CCCC(=O)OC[C@H]1O[C@@H](n2cnc3c(N)ncnc32)[C@@H](O)[C@@H]1O`, the concentration in solution (solubility at 16 h) was 16100 µg/mL (≈ 47.7 mM).

`CCCCC(=O)OC[C@H]1O[C@@H](n2cnc3c(N)ncnc32)[C@@H](O)[C@@H]1O` came in with a solubility at 16 h of 8400 µg/mL (≈ 23.9 mM).

The compound `CC(C)CC(=O)OC[C@H]1O[C@@H](n2cnc3c(N)ncnc32)[C@@H](O)[C@@H]1O` registered a solubility at 16 h of 19800 µg/mL (≈ 56.4 mM).

`CC(C)(C)C(=O)OC[C@H]1O[C@@H](n2cnc3c(N)ncnc32)[C@@H](O)[C@@H]1O` registered a solubility at 16 h of 7000 µg/mL (≈ 19.9 mM).

With `CCCCCC(=O)OC[C@H]1O[C@@H](n2cnc3c(N)ncnc32)[C@@H](O)[C@@H]1O`, the concentration in solution (solubility at 16 h) was 2500 µg/mL (≈ 6.84 mM).

For `CC(C)(C)CC(=O)OC[C@H]1O[C@@H](n2cnc3c(N)ncnc32)[C@@H](O)[C@@H]1O`, the concentration in solution (solubility at 16 h) came to 7800 µg/mL (≈ 21.3 mM).

For `CCCCCCCC(=O)OC[C@H]1O[C@@H](n2cnc3c(N)ncnc32)[C@@H](O)[C@@H]1O`, the solubility at 16 h worked out at 100 µg/mL (≈ 0.254 mM).

The compound `Nc1ncnc2c1ncn2[C@@H]1O[C@H](COC(=O)CCc2ccccc2)[C@@H](O)[C@@H]1O` yielded a solubility at 16 h of 1500 µg/mL (≈ 3.76 mM).

The compound `Nc1ncnc2c1ncn2[C@@H]1O[C@H](COC(=O)c2ccccc2)[C@@H](O)[C@@H]1O` displayed a solubility at 16 h of 80 µg/mL (≈ 0.215 mM).

The test system of a further data set is Human alphaherpesvirus 1. The data set is described as follows: Antiviral activity against HSV-1 assessed at 7 ug/ml by plaque reduction assay relative to control. Format: functional. Further details: scale not given: the % may be the effect or the level left.
Conditions: not given
Compound `CC(C)CC(=O)OC[C@H]1O[C@@H](n2cnc3c(N)ncnc32)[C@@H](O)[C@@H]1O` registered an Activity of 53%.

In turn, `Nc1ncnc2c1ncn2[C@@H]1O[C@H](COC(=O)CCc2ccccc2)[C@@H](O)[C@@H]1O` registered an Activity of 29%.

`Nc1ncnc2c1ncn2[C@@H]1O[C@H](CO)[C@@H](O)[C@@H]1O` [VIDARABINE] came in with an Activity of 63%.

A further data set relates to Human alphaherpesvirus 1. Description: Antiviral activity against HSV-1 assessed at 6 ug/ml by plaque reduction assay relative to control. Format: functional. On the set-up: scale not given: the % may be the effect or the level left.
Conditions: not given
`CCC(=O)OC[C@H]1O[C@@H](n2cnc3c(N)ncnc32)[C@@H](O)[C@@H]1O` returned an Activity of 83%.

Compound `CCCC(=O)OC[C@H]1O[C@@H](n2cnc3c(N)ncnc32)[C@@H](O)[C@@H]1O` had an Activity of 67%.

Compound `CCCCC(=O)OC[C@H]1O[C@@H](n2cnc3c(N)ncnc32)[C@@H](O)[C@@H]1O` came in with an Activity of 100%.

For the compound `Nc1ncnc2c1ncn2[C@@H]1O[C@H](CO)[C@@H](O)[C@@H]1O` [VIDARABINE], the Activity is 54%.

Test system in another data set: not listed separately
Description: Half life of the compound. Format: physicochemical.
Conditions: not given
Take `Nc1ncnc2c1ncn2[C@@H]1O[C@H](COC=O)[C@@H](O)[C@@H]1O`: the half-life (in general, the time in which the quantity being followed falls by half) is 240 h.

A further data set relates to Human alphaherpesvirus 1. The data set is described as follows: Antiviral activity against HSV-1 assessed at 20 ug/ml by plaque reduction assay relative to control. Format: functional. Further details: scale not given: the % may be the effect or the level left.
Conditions: not given
Compound `CC(C)(C)C(=O)OC[C@H]1O[C@@H](n2cnc3c(N)ncnc32)[C@@H](O)[C@@H]1O` registered an Activity of 11%.

Take `Nc1ncnc2c1ncn2[C@@H]1O[C@H](CO)[C@@H](O)[C@@H]1O` [VIDARABINE]: the Activity is recorded as 69%.

The target of a further data set is T1, Adenosine deaminase. The data set is described as follows: Inhibition of calf mucosal adenosine deaminase.
Conditions: not given
`CCCCC(=O)OC[C@H]1O[C@@H](n2cnc3c(N)ncnc32)[C@@H](O)[C@@H]1O`: the Ki (commonly the dissociation constant of the complex between target and ligand, obtained from inhibition or displacement) was found to be 11 µM.

Test system in a further data set: not listed separately
The data set is described as follows: Aqueous stability of the compound assessed as time required for 10% decomposition at 25 degC by Arrhenius plot. Format: physicochemical. Conditions: buffer. An outline of the steps: (§1)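 Ester hydrolysis was followed at pH 6.56 at 60, 80 and 100 °C by HPLC (40:60 methanol-water, 254-nm detection). First-order rates came from log[ester] vs time. An Arrhenius plot of log rate vs reciprocal temperature (K) was extrapolated to 25 °C.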
Turning to `CCCCC(=O)OC[C@H]1O[C@@H](n2cnc3c(N)ncnc32)[C@@H](O)[C@@H]1O`, the Time was 2.25 yr.

The subject of another data set is Human alphaherpesvirus 1. Description: Antiviral activity against HSV-1 assessed at 0.6 ug/ml by plaque reduction assay relative to control. Format: functional. Further details: scale not given: the % may be the effect or the level left.
Conditions: not given
For `CCCCC(=O)OC[C@H]1O[C@@H](n2cnc3c(N)ncnc32)[C@@H](O)[C@@H]1O`, the Activity was determined as 90%.

As to `Nc1ncnc2c1ncn2[C@@H]1O[C@H](CO)[C@@H](O)[C@@H]1O` [VIDARABINE], the Activity is 0%.

Test system in another data set: not listed separately
The data set is described as follows: Aqueous stability of the compound assessed as hydrolysis rate at 25 degC by Arrhenius plot. Format: physicochemical. Conditions: buffer. An outline of the steps: as §1
For `CCCCC(=O)OC[C@H]1O[C@@H](n2cnc3c(N)ncnc32)[C@@H](O)[C@@H]1O`, the Drug degradation came out at 5.4 ×10⁻⁶ /hr.

The next data set deals with Human alphaherpesvirus 1. Description: Antiviral activity against HSV-1 assessed at 2 ug/ml by plaque reduction assay relative to control. Format: functional. Further details: scale not given: the % may be the effect or the level left.
Conditions: not given
`CCCCCCCC(=O)OC[C@H]1O[C@@H](n2cnc3c(N)ncnc32)[C@@H](O)[C@@H]1O`: the Activity turned out to be 45%.

`Nc1ncnc2c1ncn2[C@@H]1O[C@H](CO)[C@@H](O)[C@@H]1O` [VIDARABINE] came in with an Activity of 64%.

Values taken from ChEMBL document CHEMBL3243926, “Prodrugs of 9-beta-D-arabinofuranosyladenine. 1. Synthesis and evaluation of some 5'-(O-acyl) derivatives” (J Med Chem, 1978).
